These results are taken from ChEMBL document CHEMBL3616423, “Design and synthesis of novel hydroxyanthraquinone nitrogen mustard derivatives as potential anticancer agents via a bioisostere approach” (Eur J Med Chem, 2015).

The subject of data set [1] is MDA-MB-231. Briefly: Cytotoxicity against human MDA-MB-231 cells assessed as cell viability after 5 days by cell viability analyzer. In kind it is functional, cell-based. Conditions: MDA-MB-231, 120 h. The procedure, abridged:
(§1)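 Cells were grown in DMEM with 10% FBS, 4 mM glutamine, 1 mM sodium pyruvate, penicillin/streptomycin and amphotericin at 37 °C under 5% CO2, then seeded at 20,000 per well. They were exposed to five doses from 0.01 to 10 μM for 5 days, with DMSO vehicle as control. Viable cells were counted, and % viability was calculated as treated/vehicle. IC50 was taken from dose-response curves over three independent experiments.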

Data set [2] concerns HeLa. Briefly: Cytotoxicity against human HeLa cells assessed as cell viability after 5 days by cell viability analyzer. Type of data set: functional, cell-based. Conditions: 120 h. The procedure, abridged:
as §1

In the next data set the test system is MCF10. Briefly: Cytotoxicity against human MCF10 cells at 1 to 10 uM. Type of data set: cell-based. As to conditions: mcf10, 10 µM.
The test system of data set [3] is HeLa. Briefly: Ratio of chlorambucil IC50 to compound IC50 for human HeLa cells assessed as cell viability after 5 days by cell viability analyzer. Type of data set: functional. A digest of the protocol: (§2)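 Cells grown in DMEM with 10% FBS, 4 mM glutamine, 1 mM sodium pyruvate, penicillin/streptomycin and amphotericin at 37 °C under 5% CO2. They were seeded at 20,000 per well and exposed to test agents or chlorambucil at 5 doses (0.01–10 μM) for 5 days, with DMSO as vehicle. Viable cells were counted by analyzer and expressed as % of vehicle. IC50s for both agents came from dose-response curves over three independent experiments.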

The test system of data set [4] is MDA-MB-231. Briefly: Ratio of chlorambucil IC50 to compound IC50 for human MDA-MB-231 cells assessed as cell viability after 5 days by cell viability analyzer. In kind it is functional. A digest of the protocol:
as §2

For a further data set, the system named is MCF7. Briefly: Ratio of chlorambucil IC50 to compound IC50 for human MCF7 cells assessed as cell viability after 5 days by cell viability analyzer. Type of data set: functional. A digest of the protocol:
as §2

Consider `O=C1c2ccccc2C(=O)c2c(O)c(C(Cc3ccccc3)N(CCCl)CCCl)cc(O)c21` (stereo not given), for which the 50% inhibitory concentration (IC50) (in general, the midpoint of a concentration-inhibition curve) is 0.0511 µM in the data set with MDA-MB-231 [1] and 0.665 µM in the data set with HeLa [2].

On to `CC(C)C(c1cc(O)c2c(c1O)C(=O)c1ccccc1C2=O)N(CCCl)CCCl` (stereo not given), for which the 50% inhibitory concentration (IC50) worked out at 0.0776 µM in the data set on MDA-MB-231 [1] and 0.217 µM in the data set with HeLa [2]. The Activity result in the data set with MCF10 is given as “Toxic”.

Consider `O=C1c2cccc(O)c2C(=O)c2c1ccc(C(c1ccccc1)N(CCCl)CCCl)c2O` (stereo not given), for which the values for the IC50 in the data set with MDA-MB-231 [1] and in the data set with HeLa [2] were 0.316 µM and 0.308 µM, respectively.

With `COc1ccc(C(c2cc(O)c3c(c2O)C(=O)c2ccccc2C3=O)N(CCCl)CCCl)cc1` (stereo not given), the half-inhibitory concentration (IC50) with MDA-MB-231 [1] is 0.0129 µM; in the data set on HeLa [2], 0.457 µM. The Activity result in the data set on MCF10 is recorded as “Toxic”.

For `COc1cccc(C(c2cc(O)c3c(c2O)C(=O)c2ccccc2C3=O)N(CCCl)CCCl)c1` (stereo not given), the half-maximal inhibitory concentration (IC50) in the data set with MDA-MB-231 [1] was 0.0912 µM; with HeLa [2], 0.21 µM. Further, the Activity entry with MCF10 is “Toxic”.

As to `O=C1c2ccccc2C(=O)c2c(O)c(CN(CCCl)CCCl)cc(O)c21`, the figures for the IC50 in the data set on MDA-MB-231 [1] and with HeLa [2] were 0.211 µM and 0.139 µM, respectively.

On to `Cc1ccc(C(c2cc(O)c3c(c2O)C(=O)c2ccccc2C3=O)N(CCCl)CCCl)cc1` (stereo not given), for which the figures for the IC50 with MDA-MB-231 [1] and with HeLa [2] were 0.0225 µM and 0.0938 µM, respectively. The “Ratio IC50” value with HeLa [3] was 10.

Consider `COc1cc(C(c2ccccc2)N(CCCl)CCCl)c(O)c2c1C(=O)c1ccccc1C2=O` (stereo not given), for which the values for the IC50 with MDA-MB-231 [1] and in the data set with HeLa [2] were 0.278 µM and 0.48 µM, respectively. For the same compound, in the data set with MCF10, the Activity entry is “Toxic”.

Consider `CC(c1cc(O)c2c(c1O)C(=O)c1ccccc1C2=O)N(CCCl)CCCl` (stereo not given), for which the values for the IC50 in the data set with MDA-MB-231 [1] and in the data set on HeLa [2] were 1 µM and 0.154 µM, respectively.

Turning to `Cc1ccc(C(c2cc(O)c3c(c2O)C(=O)c2ccccc2C3=O)N(CCCl)CCCl)cc1C` (stereo not given), the half-inhibitory concentration (IC50) was determined as 0.389 µM with MDA-MB-231 [1] and 0.234 µM with HeLa [2]. For the same compound, the Activity entry in the data set on MCF10 is “Toxic”.

`O=C1c2ccccc2C(=O)c2c(O)c(C(c3ccccc3)N(CCCl)CCCl)cc(O)c21` (stereo not given): the 50% inhibitory concentration (IC50) in the data set on MDA-MB-231 [1] turned out to be 0.137 µM; with HeLa [2] it was 0.339 µM. Besides, the Activity result with MCF10 is “Toxic”.

`O=C(O)CCCc1ccc(N(CCCl)CCCl)cc1` [CHLORAMBUCIL]: the half-inhibitory concentration (IC50) came out at 0.52 µM with MDA-MB-231 [1] and 0.943 µM with HeLa [2].

Regarding `O=C1c2ccccc2C(=O)c2c(O)c(C(c3cccc(F)c3)N(CCCl)CCCl)cc(O)c21` (stereo not given), the IC50 was 0.0596 µM in the data set with MDA-MB-231 [1] and 0.166 µM with HeLa [2]. Also, the Activity result in the data set with MCF10 is “Toxic”.

Regarding `O=C1c2ccccc2C(=O)c2c(O)c(C(c3ccc(Br)cc3)N(CCCl)CCCl)cc(O)c21` (stereo not given), the results for the IC50 with MDA-MB-231 [1] and with HeLa [2] were 0.299 µM and 0.262 µM, respectively.

In the case of `O=C1c2ccccc2C(=O)c2c(O)c(C(c3ccccc3F)N(CCCl)CCCl)cc(O)c21` (stereo not given), the IC50 in the data set on MDA-MB-231 [1] was 0.00059 µM; in the data set with HeLa [2] it was 0.615 µM. Also, the Activity result in the data set on MCF10 is recorded as “Toxic”. Further, the “Ratio IC50” value in the data set on MDA-MB-231 [4] came out at 900.

`COc1ccccc1C(c1cc(O)c2c(c1O)C(=O)c1ccccc1C2=O)N(CCCl)CCCl` (stereo not given): the values for the IC50 in the data set on MDA-MB-231 [1] and with HeLa [2] were 0.00213 µM and 0.21 µM, respectively. For the same compound, the Activity entry with MCF10 is “Toxic”.

In the case of `CC(C)CC(c1cc(O)c2c(c1O)C(=O)c1ccccc1C2=O)N(CCCl)CCCl` (stereo not given), the figures for the concentration for half-maximal inhibition (IC50) in the data set with MDA-MB-231 [1] and with HeLa [2] were 0.0146 µM and 0.392 µM, respectively.

Regarding `O=C1c2ccccc2C(=O)c2c(O)c(C(c3ccc(Cl)cc3)N(CCCl)CCCl)cc(O)c21` (stereo not given), the IC50 in the data set with MDA-MB-231 [1] came out at 0.048 µM; in the data set with HeLa [2], 0.185 µM.

For `O=C1c2ccccc2C(=O)c2c(O)c(C(c3ccc(F)cc3)N(CCCl)CCCl)cc(O)c21` (stereo not given), the half-inhibitory concentration (IC50) in the data set on MDA-MB-231 [1] is 0.0807 µM; in the data set with HeLa [2] it was 0.249 µM. For the same compound, the Activity entry in the data set on MCF10 is recorded as “Toxic”. For the same compound, the “Ratio IC50” value in the data set on MCF7 is recorded as 100.

Consider `CCCC(c1cc(O)c2c(c1O)C(=O)c1ccccc1C2=O)N(CCCl)CCCl` (stereo not given), for which the IC50 in the data set on MDA-MB-231 [1] was found to be 0.0619 µM; in the data set on HeLa [2] it was 0.152 µM.

For `CCC(c1cc(O)c2c(c1O)C(=O)c1ccccc1C2=O)N(CCCl)CCCl` (stereo not given), the IC50 in the data set on MDA-MB-231 [1] was found to be 0.0845 µM; in the data set with HeLa [2], 0.105 µM.
